System: MS2 coat protein
Test: apparent Kd, MS2 coat protein; higher = weaker binding; RNA-MaP array; theophylline 2 mM where present
In short: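 SNAP-549-labelled MS2 coat protein, doubled from 0.7 or 1.5 nM to 3 µM, was titrated over designs transcribed by stalled E. coli RNA polymerase on Illumina sequencing-chip clusters. Titrations were run without and then with constant ligand in 100 mM Tris-HCl pH 7.5, 80 mM KCl, 4 mM MgCl2, BSA, DTT, yeast tRNA and Tween-20. The apparent Kd is the median of filtered per-cluster fits to green signal normalised to red-channel RNA signal and control-cluster median Fmax.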

[1] = designed as: ON switch for theophylline, no ligand
[2] = ligand present: theophylline, designed as: ON switch for theophylline
[3] = designed as: OFF switch for theophylline, no ligand
[4] = ligand present: theophylline, designed as: OFF switch for theophylline

Sequence	apparent Kd [1] [nM]	apparent Kd [2] [nM]	apparent Kd [3] [nM]	apparent Kd [4] [nM]
AUGUCGUUGAAUAUAGCGGCUUGGAGUGAUACCAGAAUGAUCUAAUUCCCUUGGCAGCAUUACAUGAGGAUCACCCAUGUUCCAG	51.1	39.7		
AGAAUAACACAUGAGGAUCACCCAUGUGAUACCAGCUAGGAAACUAGCCCUUGGCAGCACAUAAUCCUCAUGAAUGUGCUGAAUA			70.4	60.6
GCUGUAAGUGCAGAUACCAGCAAGUGAGGUUUCAUAUGACAUGAGGAUCACCCAUGUAUCUGCCCUUGGCAGCUGCACUUACAGC	21.4	15.2		
AGCCUCAUACAUGAGGAUCACCCAUGUGAUACCAGUCAGGAAACUGACCCUUGGCAGCGCAUGAGGAUCACCCAUGCGCGAGGCA			59.7	113
UCGGCAGUGAACGAUACCAGCGUCACGUGGCCGGUGGUCACAUGAGGAUCACCCAUGUAACGCCCUUGGCAGCGUGCGCGUACCG			23.9	129
UGCUGACAAGGACAUGGAUGAUCAGCUGAUACCAGCCUGGAAACAGGCCCUUGGCAGCAGCACAUGAGGAUCACCCAUGUAAUAA			33.7	66.3
CCUGCGUUUCUUUUCUUUCGCAGGAAUGAUACCAGUAGGGAAACCUACCCUUGGCAGCAUGGGUAACAUGAGGAUCACCCAUGUU	473	82.2		
UCACGACGCAUGGAUACCAGCGACAUGAGGAUCACCCAUGUAUGAGGAUCAGCCAUGUUAUGCCCUUGGCAGCCACGAAGGUCAU			14.1	64.1
UGUAACAUGAGGAUCACCCAUGUAAGUGAUACCAGAUAAGUAGUAGUCCCUUGGCAGCAUAUUGGGAAAGUGUAUAGUCUAUACG	52.8	65.1		
GGUGGUGUGACGGAUACCAGCCACCGCGGCAACGCAACAUGAGGAUCACCCAUGUUGGGUGGCCCUUGGCAGCUGUCGUGCGGCG	96.5	84.7		
GCUGUAAGUGCAGAUACCAGCAGGUGAUAUUUCAUAUGACAUGAGGAUCACCCAUGUAACUGCCCUUGGCAGCUGCACUUACAGC	373	40.9		
UGACAUUGCUGCGAUACCAGACAUGAGGAUCACCCAUGUGCCAAAUAAACGUACAUAAAUGUCCCUUGGCAGCGCAGCAAUGUCU			64.4	752
UCAUUUGAGUGAGAUGUAAGGUAUCAUGAUACCAGUAGAUAAUUAUACCCUUGGCAGCAUGACAUGAGGAUCACCCAUGUACAUG			11.1	10.3
UCGUGUGUUUCGGAUACCAGUGAAAUCGAUACAUGAGGAUCACCCAUGUGAGAGGAUGUACACCCUUGGCAGCUGUCUGUAGCGG	48.9	37.4		
ACAUCCAGGUUAAUCGUGGGCAUGGUCGAUACCAGUAUUUUAAUCUACCCUUGGCAGCGACAUGAGGAUCACCCAUGUGCGAUGA			24.6	36.3
AUCGUACCUGAUGAUACCAGCAUGUGAUCAUAACAUGAGGAUCACCCAUGUAAUCAGUGAUGCCCUUGGCAGCAUAGUCGAUACA	153	55.9		
UUUUAAAGCAUGGCGUAUCGGAAAACCGAUACCAGUACAGAAAUGUACCCUUGGCAGCGGCAUUUUACAUGAGGAUCACCCAUGU			14	40.3
AGUAUACAUUCUGAUACCAGAGACAUGAGGAUCACCCAUGUCCGAUCGUCCUGCCUCAGACUCCCUUGGCAGCAGGAUAUGUGCU			16.2	27.6
UAUACAUGGGAUACCAUGGAUCCGAGUGAUACCAGCUAUCCGAAUAGCCCUUGGCAGCACAGUACAUGAGGAUCACCCAUGUAUA	27.5	33		
UGUAACAUGAGGAUCACCCAUGUAAGUGAUACCAGAUAAGUAGUAGUCCCUUGGCAGCAUAUUGGGAAAGUGUAUAGUGUAUAUG	53.3	61.7		
CAUACUUUAGUAUGACAUGUGGGCAGUGAUACCAGAUACGAAAGUAUCCCUUGGCAGCACAACAUGAGGAUCACCCAUGUAAUUA	29.6	59.2		
CCUGCUACGGGAAACCGUAGCAGGAAUGAUACCAGUAGGAAAGACUACCCUUGGCAGCAUGGGAAACAUGAGGAUCACCCAUGUU	56.3	56.6		
UUUACAUGAGGAUCACCCAUGUGCCAUGAUACCAGACAUGAAAAUGUCCCUUGGCAGCAUGAAUAAUCCUCGUCGGGAAACCGAC	140	544		
AAACUAACGAGAGGAAACCUCGAGGGUGAUACCAGCACAUAAGGGUGCCCUUGGCAGCACCGACGUACAUGAGGAUCACCCAUGU	162	65		
UUGGUAGGACAGCUCAUAUAAGCAUGUGAUACCAGCUAGAAAACUAGCCCUUGGCAGCACUUUACAUGAGGAUCACCCAUGUCCC			165	460
UUUGAUAGGACAGAUACCAGCGUGUUAUAAAACAUGAGGAUCACCCAUGUAGUGAUCAAGCGCCCUUGGCAGCUGGUUUGUUAGG	188	323		
